{"data": "Experimental data collected from several papers", "Oprd1": "Delta-type opioid receptor (Oprd1, Rattus norvegicus, UniProt P33533)", "CDK2 with cyclin A2": "Cyclin-dependent kinase 2, with cyclin A2 (CDK2, Homo sapiens, UniProt P24941)", "ST14": "Suppressor of tumorigenicity 14 protein (ST14, Homo sapiens, UniProt Q9Y5Y6)", "note": "Protocols differ between the studies behind these lines."}
{"Compound": "COc1ccc2[nH]c3c(c2c1)[C@H]1C[C@@H]([C@H]3C)N(Cc2ccccc2)C[C@]1(C)O", "target": "Oprd1", "assay": "ligand displacement, radioligand", "setting": "1 µM", "quantity": "inhibition", "result": "13%"}
{"Compound": "CC(=O)Nc1c(N)nc(SCC(=O)NN)[nH]c1=O", "target": "CDK2 with cyclin A2", "assay": "enzyme activity, inhibitor", "setting": "20 nM", "quantity": "inhibition", "result": "30.9%"}
{"Compound": "C=CC(=O)N1CCC(COCC(=O)N2CCN(c3nc(-c4cnc(N)nc4C(F)F)nc(N4CCOC[C@@H]4C)n3)CC2)CC1", "target": "ALK tyrosine kinase receptor (ALK, Homo sapiens, UniProt Q9UM73)", "assay": "binding, competition with immobilised ligand", "setting": "1 µM", "quantity": "remaining binding", "result": "72%"}
{"Compound": "CNC(=O)c1cc(Oc2ccc(NC(=O)Nc3ccc(Cl)c(C(F)(F)F)c3)cc2)ccn1", "target": "CDK2 with cyclin A2", "assay": "enzyme activity, inhibitor", "setting": "10 nM", "quantity": "inhibition", "result": "36.7%"}
{"Compound": "CNc1ncc2c(/C=C/C(=O)N3CCC(OC)CC3)nn(Cc3cccc(C(F)(F)F)c3)c2n1", "target": "CDK2 with cyclin A2", "assay": "enzyme activity, inhibitor, radiometric", "setting": "1 µM", "quantity": "remaining activity", "result": "100%"}
{"Compound": "CCCC[C@H](NC(=O)[C@H](Cc1cscn1)NC(=O)CCc1ccccc1)C(=O)N[C@@H](CCCNC(=N)N)C(=O)c1nc2ccccc2s1", "target": "ST14", "assay": "enzyme activity, inhibitor", "setting": "0.1 µM", "quantity": "remaining activity", "result": "37%"}
{"Compound": "CC(=O)Nc1c(N)nc(SCC(=O)N/N=C/c2ccc([N+](=O)[O-])cc2)[nH]c1=O", "target": "CDK2 with cyclin A2", "assay": "enzyme activity, inhibitor", "setting": "1 µM", "quantity": "inhibition", "result": "67.2%"}
{"Compound": "CC[C@@H](C)[C@H](NC(=O)[C@H](Cc1cscn1)NC(=O)CCc1ccccc1)C(=O)N[C@@H](CCCNC(=N)N)C(=O)c1nc2ccccc2s1", "target": "ST14", "assay": "enzyme activity, inhibitor", "setting": "0.1 µM", "quantity": "remaining activity", "result": "4%"}
{"Compound": "COc1cc(-c2cncc3c2CN(C)Cc2cc(N4CCNCC4)ccc2-3)cc(OC)c1OC", "target": "Tyrosine-protein kinase Fyn (FYN, Homo sapiens, UniProt P06241)", "assay": "enzyme activity, inhibitor", "setting": "1 µM", "quantity": "remaining activity", "result": "94%"}
{"Compound": "N=C(N)NCCC[C@H](NC(=O)[C@@H](NC(=O)[C@H](Cc1cscn1)NC(=O)CCc1ccccc1)c1ccccc1)C(=O)c1nc2ccccc2s1", "target": "ST14", "assay": "enzyme activity, inhibitor", "setting": "0.1 µM", "quantity": "remaining activity", "result": "33%"}
{"Compound": "C[C@H]1C(=O)/C(=C/c2ccccc2)[C@H]2C[C@@H]1N(Cc1ccccc1)C[C@@]2(C)O", "target": "Oprd1", "assay": "ligand displacement, radioligand", "setting": "1 µM", "quantity": "inhibition", "result": "16%"}
{"Compound": "N=C(N)NCCC[C@H](NC(=O)[C@H](Cc1cccc2ccccc12)NC(=O)[C@H](Cc1cscn1)NC(=O)CCc1ccccc1)C(=O)c1nc2ccccc2s1", "target": "ST14", "assay": "enzyme activity, inhibitor", "setting": "0.1 µM", "quantity": "remaining activity", "result": "6%"}
{"Compound": "O=C(COP(=O)(O)O)[C@@H](O)[C@H](O)[C@H](O)COP(=O)(O)O", "target": "Glyceraldehyde-3-phosphate dehydrogenase (GAPDH, Homo sapiens, UniProt P04406)", "assay": "thermal stability", "setting": "5 mM, lysate", "quantity": "ΔTm", "result": "5.9 °C"}
{"Compound": "N=C(N)NCCC[C@H](NC(=O)C1(NC(=O)[C@H](Cc2cscn2)NC(=O)CCc2ccccc2)CCCC1)C(=O)c1nc2ccccc2s1", "target": "ST14", "assay": "enzyme activity, inhibitor", "setting": "0.1 µM", "quantity": "remaining activity", "result": "84%"}
{"Compound": "Cc1cc([C@@H](C)Nc2ccccc2C(=O)O)c2nc(N3CCC(F)(F)CC3)c(C#N)c(=O)n2c1", "target": "Mitogen-activated protein kinase 10 (MAPK10, Homo sapiens, UniProt P53779)", "assay": "binding, competition with immobilised ligand", "setting": "10 µM", "quantity": "remaining binding", "result": "100%"}
